Laboratory results published in ChEMBL document CHEMBL3259628, “Discovery of novel 2-((pyridin-3-yloxy)methyl)piperazines as α7 nicotinic acetylcholine receptor modulators for the treatment of inflammatory disorders” (J Med Chem, 2014).
The source made the active and inactive calls. The calls are words filed in the database; no cut-off is given here.

Tests used:
[1] = tested on: Mus musculus; assay: (§1) Antiinflammatory activity against ovalbumin-induced allergic lung inflammation BALB/c mouse model assessed as reduction in neutrophils in brochoalveolar lavage fluid at 30 mg/kg, po bid administered on day 29 to 31 post ovalbumin challenge measured 8 hrs post last challenge relative to vehicle-treated control; format: functional, organism-based; parameters: dose 30 mg/kg; details: Bronchoalveolar lavage
Procedure, shortened: (§2)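 Balb/c mice sensitized with ovalbumin by IP injection on days 1 and 14, then challenged intranasally with 100 μg ovalbumin on days 29, 30 and 31. Compound in saline given orally starting 30 min before each challenge; groups of six mice. Sham groups were saline-sensitized and allergen-challenged. BAL taken 8 h after the last challenge, with differential cell counts on slides.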

[2] = tested on: Mus musculus; assay: as §1, with “total blood cells” for “neutrophils”, “5” for “30”; format: functional; procedure, shortened: as §2
[3] = Clearance in mouse at 1 mg/kg, iv; format: ADME, organism-based; parameters: dose 1 mg/kg, route intravenous; details: in vivo
[4] = Half life in mouse at 5 mg/kg, po; format: ADME, organism-based; parameters: dose 5 mg/kg, route oral; details: in vivo
[5] = target: Voltage-gated inwardly rectifying potassium channel KCNH2 (Homo sapiens, UniProt Q12809); assay: Inhibition of human ERG by whole-cell voltage clamp assay
[6] = target: Cytochrome P450 3A4 (Homo sapiens, UniProt P08684); assay: Inhibition of CYP3A4 (unknown origin); format: ADME
Procedure, shortened: (§3)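 Each of five Cyp isoforms assayed with single probe substrates rather than a substrate cocktail. Run in duplicate at Cerep. IC50 lines come from a 5-concentration titration curve.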

[7] = tested on: Mus musculus; assay: as §1, with “5” for “30”; format: functional; details: Bronchoalveolar lavage; procedure, shortened: as §2
[8] = tested on: Mus musculus; assay: as §1, with “1” for “30”; format: functional; details: Bronchoalveolar lavage; procedure, shortened: as §2
[9] = Ratio of drug uptake in brain to plasma in iv dosed mouse measured after 5 to 30 mins; format: ADME, organism-based; details: brain and plasma, read-out: BPR
[10] = target: Cytochrome P450 1A2 (Homo sapiens, UniProt P05177); assay: Inhibition of CYP1A2 (unknown origin); format: ADME; procedure, shortened: as §3
[11] = tested on: Mus musculus; assay: as §1, with “0.2” for “30”; format: functional, organism-based; parameters: dose 0.2 mg/kg; details: Bronchoalveolar lavage; procedure, shortened: as §2
[12] = Half life in rat at 15 mg/kg, po; format: ADME, organism-based; parameters: dose 15 mg/kg, route oral; details: in vivo
[13] = tested on: Mus musculus; assay: as §1, with “eosinophils” for “neutrophils”, “5” for “30”; format: functional; procedure, shortened: as §2
[14] = tested on: Mus musculus; assay: as §1, with “eosinophils” for “neutrophils”, “1” for “30”; format: functional; procedure, shortened: as §2
[15] = target: Histamine H3 receptor (Homo sapiens) (UniProt Q9Y5N1); assay: Inhibition of human histamine H3 receptor at 10 uM
Procedure, shortened: (§4)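 Receptor, ion channel and transporter binding panel run at Cerep in duplicate. Percent inhibition measured at 10 μM compound.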

[16] = tested on: Mus musculus; assay: as §1, with “total blood cells” for “neutrophils”; format: functional, organism-based; parameters: dose 30 mg/kg; procedure, shortened: as §2
[17] = target: Cytochrome P450 2D6 (Homo sapiens, UniProt P10635); assay: Inhibition of CYP2D6 (unknown origin); format: ADME; procedure, shortened: as §3
[18] = Cmax in mouse at 5 mg/kg, po; format: ADME, organism-based; parameters: dose 5 mg/kg, route oral; details: in vivo
[19] = tested on: Mus musculus; assay: as §1, with “eosinophils” for “neutrophils”, “0.2” for “30”; format: functional, organism-based; parameters: dose 0.2 mg/kg; procedure, shortened: as §2
[20] = tested on: Mus musculus; assay: as §1, with “total blood cells” for “neutrophils”, “0.2” for “30”; format: functional, organism-based; parameters: dose 0.2 mg/kg; procedure, shortened: as §2
[21] = target: Cytochrome P450 2C19 (Homo sapiens, UniProt P33261); assay: Inhibition of CYP2C19 (unknown origin); format: ADME; procedure, shortened: as §3
[22] = Cmax in rat at 15 mg/kg, po; format: ADME, organism-based; parameters: dose 15 mg/kg, route oral; details: in vivo
[23] = tested on: Mus musculus; assay: as §1, with “total blood cells” for “neutrophils”, “1” for “30”; format: functional; procedure, shortened: as §2
[24] = Oral bioavailability in mouse at 5 mg/kg; format: ADME, organism-based; details: in vivo
[25] = target: Neuronal acetylcholine receptor subunit alpha-7 (Rattus norvegicus, UniProt Q05941); assay: Inhibition of biotinylated alpha-bungarotoxin binding to alpha7 nAChR in rat PC12 cells by FACS analysis; format: cell-based, PC-12
Procedure, shortened: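 Rat PC12 cells in binding buffer (PBS, 1.0% FBS, 0.02% sodium azide), 0.1% DMSO; biotinylated α-bungarotoxin 10 nM final, 1 h at room temperature; nonspecific binding defined with 1.5 μM unlabeled toxin. After washing, phycoerythrin-streptavidin 1.0 μg/mL final, 15 min in the dark; read by FACS. Screened at 10 and 1 μM, then eight-point 3-fold dilution IC50; mean of two or more experiments.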

[26] = target: Neuronal acetylcholine receptor; alpha4/beta2 (Homo sapiens, UniProt P17787+P43681); assay: Inhibition of human alpha4beta2 nAChR at 10 uM by binding assay
[27] = target: Cytochrome P450 2C9 (Homo sapiens, UniProt P11712); assay: Inhibition of CYP2C9 (unknown origin); format: ADME; procedure, shortened: as §3
[28] = Half life in mouse at 1 mg/kg, iv; format: ADME, organism-based; parameters: dose 1 mg/kg, route intravenous; details: in vivo
[29] = tested on: Mus musculus; assay: as §1, with “eosinophils” for “neutrophils”; format: functional, organism-based; parameters: dose 30 mg/kg; procedure, shortened: as §2
[30] = Half life in rat at 1 mg/kg, iv; format: ADME, organism-based; parameters: dose 1 mg/kg, route intravenous; details: in vivo
[31] = species on record: Rattus norvegicus; assay: Inhibition of rat sodium channel site 2 at 10 uM; procedure, shortened: as §4
[32] = Clearance in rat at 1 mg/kg, iv; format: ADME, organism-based; parameters: dose 1 mg/kg, route intravenous; details: in vivo
[33] = Oral bioavailability in rat at 15 mg/kg; format: ADME, organism-based; details: in vivo

Chain of Cytochrome P450 1A2 (P05177 whole entry): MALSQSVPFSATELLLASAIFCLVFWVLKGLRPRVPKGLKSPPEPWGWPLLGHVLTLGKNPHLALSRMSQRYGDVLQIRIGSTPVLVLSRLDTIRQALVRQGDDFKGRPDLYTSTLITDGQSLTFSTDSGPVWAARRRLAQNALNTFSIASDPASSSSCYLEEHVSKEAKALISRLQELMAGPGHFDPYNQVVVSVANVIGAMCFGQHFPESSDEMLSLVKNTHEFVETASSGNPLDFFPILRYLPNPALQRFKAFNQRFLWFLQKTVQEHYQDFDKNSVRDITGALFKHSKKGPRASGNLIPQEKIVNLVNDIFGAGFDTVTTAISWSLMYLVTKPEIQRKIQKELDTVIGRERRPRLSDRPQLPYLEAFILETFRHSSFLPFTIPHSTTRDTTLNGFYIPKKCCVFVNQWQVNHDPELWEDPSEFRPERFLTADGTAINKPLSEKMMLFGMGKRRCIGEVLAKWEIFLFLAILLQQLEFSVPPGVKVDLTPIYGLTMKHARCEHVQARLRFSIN
Chain of Cytochrome P450 2C19 (P33261 whole entry): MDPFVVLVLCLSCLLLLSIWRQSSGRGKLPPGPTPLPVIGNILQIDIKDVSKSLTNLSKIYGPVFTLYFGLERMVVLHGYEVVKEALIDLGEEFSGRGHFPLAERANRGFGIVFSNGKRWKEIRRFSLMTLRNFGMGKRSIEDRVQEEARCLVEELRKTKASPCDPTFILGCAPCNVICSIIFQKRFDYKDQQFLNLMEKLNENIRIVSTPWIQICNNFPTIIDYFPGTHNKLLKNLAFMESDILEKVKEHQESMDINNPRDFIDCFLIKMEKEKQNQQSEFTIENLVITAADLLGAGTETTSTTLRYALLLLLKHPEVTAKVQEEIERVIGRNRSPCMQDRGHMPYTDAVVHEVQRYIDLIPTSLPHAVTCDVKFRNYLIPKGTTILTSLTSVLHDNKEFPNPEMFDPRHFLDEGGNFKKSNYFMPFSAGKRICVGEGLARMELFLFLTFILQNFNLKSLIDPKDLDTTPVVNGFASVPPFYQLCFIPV
Chain of Cytochrome P450 2C9 (P11712 whole entry): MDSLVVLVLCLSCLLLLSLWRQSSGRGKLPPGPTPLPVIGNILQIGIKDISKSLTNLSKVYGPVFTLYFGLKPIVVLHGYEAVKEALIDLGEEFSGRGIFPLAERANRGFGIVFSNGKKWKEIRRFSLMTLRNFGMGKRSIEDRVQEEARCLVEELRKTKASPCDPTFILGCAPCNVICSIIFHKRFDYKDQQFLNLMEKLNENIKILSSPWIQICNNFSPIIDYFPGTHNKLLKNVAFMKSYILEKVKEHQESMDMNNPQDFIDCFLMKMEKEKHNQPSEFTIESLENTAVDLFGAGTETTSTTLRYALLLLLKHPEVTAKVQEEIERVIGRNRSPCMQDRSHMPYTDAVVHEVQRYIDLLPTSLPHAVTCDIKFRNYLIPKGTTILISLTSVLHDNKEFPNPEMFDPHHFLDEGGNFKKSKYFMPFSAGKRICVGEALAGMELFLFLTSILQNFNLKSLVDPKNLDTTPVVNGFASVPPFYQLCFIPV
Chain of Cytochrome P450 3A4 (P08684 whole entry, canonical isoform): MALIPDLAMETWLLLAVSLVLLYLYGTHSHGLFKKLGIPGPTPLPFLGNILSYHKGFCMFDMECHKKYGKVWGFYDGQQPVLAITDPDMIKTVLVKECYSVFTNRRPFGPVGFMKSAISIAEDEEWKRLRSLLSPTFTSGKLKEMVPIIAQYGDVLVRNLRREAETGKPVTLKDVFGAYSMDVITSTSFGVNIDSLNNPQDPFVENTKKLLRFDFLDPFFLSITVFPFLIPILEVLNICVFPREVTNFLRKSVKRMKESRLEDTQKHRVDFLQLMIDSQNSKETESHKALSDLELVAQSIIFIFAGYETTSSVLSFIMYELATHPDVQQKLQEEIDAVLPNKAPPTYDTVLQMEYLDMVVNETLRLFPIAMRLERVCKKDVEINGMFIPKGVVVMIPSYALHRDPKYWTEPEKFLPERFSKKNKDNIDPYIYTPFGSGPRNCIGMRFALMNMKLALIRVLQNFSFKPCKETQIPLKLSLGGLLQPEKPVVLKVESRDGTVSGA
Chain of Voltage-gated inwardly rectifying potassium channel KCNH2 (Q12809 whole entry): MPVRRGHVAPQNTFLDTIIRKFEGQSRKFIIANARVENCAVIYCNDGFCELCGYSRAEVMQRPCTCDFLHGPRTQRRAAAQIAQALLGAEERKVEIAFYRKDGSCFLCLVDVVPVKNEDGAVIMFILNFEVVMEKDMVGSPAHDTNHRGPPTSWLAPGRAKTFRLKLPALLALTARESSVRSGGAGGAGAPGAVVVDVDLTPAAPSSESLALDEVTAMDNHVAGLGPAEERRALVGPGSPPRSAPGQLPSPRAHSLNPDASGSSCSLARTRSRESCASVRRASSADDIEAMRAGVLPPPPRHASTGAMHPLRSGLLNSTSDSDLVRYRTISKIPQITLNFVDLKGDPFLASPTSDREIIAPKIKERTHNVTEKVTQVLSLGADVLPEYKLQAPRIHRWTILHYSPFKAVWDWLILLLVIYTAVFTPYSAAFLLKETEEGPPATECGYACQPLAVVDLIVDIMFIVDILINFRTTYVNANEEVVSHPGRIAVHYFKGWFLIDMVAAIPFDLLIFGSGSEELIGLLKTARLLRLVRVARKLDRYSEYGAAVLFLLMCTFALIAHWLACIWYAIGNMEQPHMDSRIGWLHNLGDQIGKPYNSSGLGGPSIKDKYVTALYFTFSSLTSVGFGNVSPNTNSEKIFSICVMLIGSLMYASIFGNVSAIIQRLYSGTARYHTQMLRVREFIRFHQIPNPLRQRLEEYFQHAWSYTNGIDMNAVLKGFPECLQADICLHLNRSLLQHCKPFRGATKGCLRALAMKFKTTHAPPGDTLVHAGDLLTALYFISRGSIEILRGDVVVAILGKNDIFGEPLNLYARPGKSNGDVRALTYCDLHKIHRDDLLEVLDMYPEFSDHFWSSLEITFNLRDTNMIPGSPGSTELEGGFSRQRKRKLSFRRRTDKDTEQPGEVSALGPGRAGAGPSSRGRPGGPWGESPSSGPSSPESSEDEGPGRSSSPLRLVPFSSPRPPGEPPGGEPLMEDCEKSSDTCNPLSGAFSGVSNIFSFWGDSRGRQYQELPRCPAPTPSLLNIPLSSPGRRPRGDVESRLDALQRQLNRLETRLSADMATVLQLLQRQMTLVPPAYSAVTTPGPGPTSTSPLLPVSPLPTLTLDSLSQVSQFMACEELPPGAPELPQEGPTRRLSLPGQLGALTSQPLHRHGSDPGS
Chain of Cytochrome P450 2D6 (P10635 whole entry): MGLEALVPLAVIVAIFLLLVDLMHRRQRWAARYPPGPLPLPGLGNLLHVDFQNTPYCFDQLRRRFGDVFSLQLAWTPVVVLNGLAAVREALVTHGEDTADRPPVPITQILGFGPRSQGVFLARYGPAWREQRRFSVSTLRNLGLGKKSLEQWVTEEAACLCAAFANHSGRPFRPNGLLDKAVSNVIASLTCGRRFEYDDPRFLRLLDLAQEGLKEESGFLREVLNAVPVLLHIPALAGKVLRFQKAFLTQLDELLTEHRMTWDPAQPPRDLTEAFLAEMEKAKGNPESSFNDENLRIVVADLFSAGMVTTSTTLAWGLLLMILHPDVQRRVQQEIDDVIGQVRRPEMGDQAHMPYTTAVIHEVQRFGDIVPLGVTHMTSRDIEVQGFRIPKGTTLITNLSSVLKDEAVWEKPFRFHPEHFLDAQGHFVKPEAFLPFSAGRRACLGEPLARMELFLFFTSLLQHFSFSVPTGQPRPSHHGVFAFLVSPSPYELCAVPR
Chain of Histamine H3 receptor (Homo sapiens) (Q9Y5N1 whole entry): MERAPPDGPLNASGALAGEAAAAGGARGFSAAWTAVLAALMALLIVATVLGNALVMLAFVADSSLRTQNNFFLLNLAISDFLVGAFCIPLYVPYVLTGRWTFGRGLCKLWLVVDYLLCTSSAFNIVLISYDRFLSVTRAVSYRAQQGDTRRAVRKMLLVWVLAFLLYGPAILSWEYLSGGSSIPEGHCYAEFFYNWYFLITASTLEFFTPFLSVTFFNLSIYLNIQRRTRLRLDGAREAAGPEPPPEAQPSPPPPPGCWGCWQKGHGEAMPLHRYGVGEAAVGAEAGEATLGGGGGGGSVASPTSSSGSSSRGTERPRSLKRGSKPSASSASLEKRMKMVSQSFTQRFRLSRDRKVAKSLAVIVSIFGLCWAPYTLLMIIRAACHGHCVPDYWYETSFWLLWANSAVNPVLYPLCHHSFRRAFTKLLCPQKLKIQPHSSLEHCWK
Chain of Neuronal acetylcholine receptor subunit alpha-7 (Q05941 whole entry): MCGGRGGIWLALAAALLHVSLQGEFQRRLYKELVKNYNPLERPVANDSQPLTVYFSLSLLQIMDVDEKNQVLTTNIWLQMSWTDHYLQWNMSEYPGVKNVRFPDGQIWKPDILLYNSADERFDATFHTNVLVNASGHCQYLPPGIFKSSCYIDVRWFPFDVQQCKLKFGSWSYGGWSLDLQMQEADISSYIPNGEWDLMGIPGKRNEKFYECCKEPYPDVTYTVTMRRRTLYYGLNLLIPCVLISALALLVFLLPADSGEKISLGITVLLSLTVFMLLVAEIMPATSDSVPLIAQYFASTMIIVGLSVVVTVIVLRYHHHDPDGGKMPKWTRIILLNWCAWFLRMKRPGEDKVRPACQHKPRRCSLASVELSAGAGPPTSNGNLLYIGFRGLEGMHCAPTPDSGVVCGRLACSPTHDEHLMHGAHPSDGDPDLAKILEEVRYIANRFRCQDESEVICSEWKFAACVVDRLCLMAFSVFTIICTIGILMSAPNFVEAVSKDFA

## COc1ccc(NC(=O)N2CCNC[C@@H]2COc2cccnc2)cc1.Cl
[1]
  inhibition: inactive
[2]
  inhibition in vivo at 5 mg/kg: 63%
[3]
  clearance: 103 mL/min/kg
[4]
  half-life: 1.73 h
[5]
  IC50: 31 µM
[6]
  IC50: > 100 µM
[7]
  inhibition in vivo at 5 mg/kg: 70%
[8]
  inhibition in vivo at 1 mg/kg: 61%
[9]
  Kp: ≤ 0.06
[10]
  IC50: > 100 µM
[11]
  inhibition: inactive
[12]
  half-life: 2.35 h
[13]
  inhibition in vivo at 5 mg/kg: 74%
[14]
  inhibition in vivo at 1 mg/kg: 48%
[15]
  inhibition: 86%
[16]
  inhibition: inactive
[17]
  IC50: > 100 µM
[18]
  Cmax: 950 nM
[19]
  inhibition: inactive
[20]
  inhibition: inactive
[21]
  IC50: > 100 µM
[22]
  Cmax: 751 ng/mL
[23]
  inhibition in vivo at 1 mg/kg: 53%
[24]
  bioavailability: 76%
[25]
  IC50: 0.019 µM
[26]
  inhibition: 10%
[27]
  IC50: > 100 µM
[28]
  half-life: 0.65 h
[29]
  inhibition: inactive
[30]
  half-life: 1.22 h
[31]
  inhibition: 48%
[32]
  clearance: 86 mL/min/kg
[33]
  bioavailability: 89%
